{"data": "Results collected from several papers", "organism": "Candida albicans", "effect on": "microbial growth"}
{"SMILES": "CC1=NN(CNC(=O)c2ccccn2)C(=O)C1=NNn1c(-c2ccccc2)nc2ccccc2c1=O", "method": "broth dilution", "MIC": "104 µM"}
{"SMILES": "N=C(N)NCc1ccc(NC(=O)C23CCC(C(=O)Nc4ccc(C5=CCN(C(=N)N)CC5)cc4)(CC2)CC3)cc1", "method": "broth dilution", "time": "48 h", "notes": "clinical isolate", "MIC": "0.2 µg/mL"}
{"SMILES": "C[C@@H]1[C@H](O)[C@@H](C)/C=C/C=C/C=C/C=C/C=C/C=C/C=C/[C@H](O[C@@H]2O[C@H](C)[C@@H](O)[C@H](N)[C@@H]2O)C[C@@H]2O[C@](O)(C[C@@H](O)C[C@@H](O)[C@H](O)CC[C@@H](O)C[C@@H](O)CC(=O)O[C@H]1C)C[C@H](O)[C@H]2C(=O)O", "strain": "ATCC90028", "MIC": "0.63 µg/mL"}
{"SMILES": "C[C@@H]1[C@H](O)[C@@H](C)/C=C/C=C/C=C/C=C/C=C/C=C/C=C/[C@H](O[C@@H]2O[C@H](C)[C@@H](O)[C@H](N)[C@@H]2O)C[C@@H]2O[C@](O)(C[C@@H](O)C[C@@H](O)[C@H](O)CC[C@@H](O)C[C@@H](O)CC(=O)O[C@H]1C)C[C@H](O)[C@H]2C(=O)O", "method": "broth dilution", "MIC": "0.25 µg/mL"}
{"SMILES": "CC1=NN(CNc2ccc(C(=O)O)cc2)C(=O)C1=NNn1c(-c2ccccc2)nc2ccccc2c1=O", "method": "broth dilution", "MIC": "50.5 µM"}
{"SMILES": "NOCC(=O)O", "strain": "SC5314", "MIC": "1000 µg/mL"}
{"SMILES": "OC(Cn1cncn1)(Cn1cncn1)c1ccc(F)cc1F", "method": "broth dilution", "strain": "ATCC90028", "time": "24 h", "MIC": "0.125 µg/mL"}
{"SMILES": "C=C1C(=O)O[C@@H](CCCCCCCCCCCCC)[C@@H]1C(=O)O", "strain": "SC5314", "MIC": "64 µg/mL"}
{"SMILES": "O=C(CCc1ccc(O)c(O)c1)NCCCCCCCC[P+](c1ccccc1)(c1ccccc1)c1ccccc1.[Br-]", "method": "broth dilution", "strain": "ATCC90028", "time": "24 h", "MIC": "> 32 µg/mL"}
{"SMILES": "O=C1NN=C(N=Cc2ccccc2O)C1=NNn1c(-c2ccccc2)nc2ccccc2c1=O", "method": "broth dilution", "MIC": "111 µM"}
{"SMILES": "O=C(CCCCCCCCCC[P+](c1ccccc1)(c1ccccc1)c1ccccc1)Nc1cc(O)c(O)c(O)c1.[Br-]", "method": "broth dilution", "strain": "ATCC90028", "time": "24 h", "MIC": "8 µg/mL"}
{"SMILES": "COc1cc(-c2ccccc2)cc(C(C)C#Cc2c(C)nc(N)nc2N)c1 (racemic)", "method": "resazurin", "MIC": "250 µM"}
{"SMILES": "O=C(CCCCCCCC[P+](c1ccccc1)(c1ccccc1)c1ccccc1)Nc1cc(O)c(O)c(O)c1.[Br-]", "method": "broth dilution", "strain": "ATCC90028", "time": "24 h", "MIC": "> 32 µg/mL"}
{"SMILES": "CCOC(=O)c1nc2ccccc2c(=O)n1Cc1cn(-c2ccc(C)cc2)nn1", "method": "broth dilution", "strain": "ATCC90028", "MIC": "250 µg/mL"}
{"SMILES": "O=C(Cc1ccc(O)c(O)c1)NCCCCCCCC[P+](c1ccccc1)(c1ccccc1)c1ccccc1.[Br-]", "method": "broth dilution", "strain": "ATCC90028", "time": "24 h", "MIC": "> 32 µg/mL"}
{"SMILES": "CC1=NN(CNc2ccc(Cl)cc2)C(=O)C1=NNn1c(-c2ccccc2)nc2ccccc2c1=O", "method": "broth dilution", "MIC": "51.5 µM"}
